ChEMBL document CHEMBL1150856, “Trypanocidal withanolides and withanolide glycosides from Dunalia brachyacantha” (2001)
The source made the active and inactive calls. The calls are words filed in the database; no cut-off is given here.

Experiments:
[1] = system: Trypanosoma cruzi; test: Antiparasitic activity against Trypanosoma cruzi Tulahuen epimastigotes at 50 ug/mL after 48 hrs; type: functional
Summary of the method: (§1)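 Epimastigotes in LIT medium with 10% fetal calf serum, inoculum 10⁶ cells/mL, 28 °C. Samples were dissolved in DMSO and medium to final 50, 20, 10, 1 and 0.1 μg/mL (final DMSO under 0.5%). Triplicate. After 48 h, parasites were counted by haemocytometer and compared with untreated and pentamidine controls.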

[2] = system: Leishmania donovani; test: Antiparasitic activity against Leishmania donovani MHOM/IN/83/HS70 at 25 ug/mL after 72 hrs; type: functional, organism-based
Summary of the method: (§2)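 Promastigotes at 50 000 parasites/mL, 27 °C, 72 h, with compound at final 50, 25, 10, 1 and 0.1 μg/mL. Compound dissolved in medium plus DMSO (final DMSO under 0.1%) and filter-sterilised (0.22 μm). Triplicate wells. Activity was judged by inverted phase-contrast microscopy of a culture drop against untreated and pentamidine controls.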

[3] = system: Leishmania amazonensis; test: Antiparasitic activity against Leishmania amazonensis IFLA/BR/67/PH8 at 10 ug/mL after 72 hrs; type: functional; summary of the method: as §2
[4] = system: Leishmania braziliensis; test: Antiparasitic activity against Leishmania braziliensis MHOM/BR/75/M2903 at 25 ug/mL after 72 hrs; type: functional, organism-based; summary of the method: as §2
[5] = system: Leishmania donovani; test: Antiparasitic activity against Leishmania donovani MHOM/IN/83/HS70 at 50 ug/mL after 72 hrs; type: functional, organism-based; summary of the method: as §2
[6] = system: Trypanosoma cruzi; test: Antiparasitic activity against Trypanosoma cruzi Tulahuen epimastigotes at 10 ug/mL after 48 hrs; type: functional; summary of the method: as §1
[7] = system: Leishmania braziliensis; test: Antiparasitic activity against Leishmania braziliensis MHOM/BR/75/M2903 at 50 ug/mL after 72 hrs; type: functional, organism-based; summary of the method: as §2
[8] = system: Leishmania amazonensis; test: Antiparasitic activity against Leishmania amazonensis IFLA/BR/67/PH8 at 50 ug/mL after 72 hrs; type: functional, organism-based; summary of the method: as §2
[9] = system: Leishmania braziliensis; test: Antiparasitic activity against Leishmania braziliensis MHOM/BR/75/M2903 at 10 ug/mL after 72 hrs; type: functional; summary of the method: as §2
[10] = system: Trypanosoma cruzi; test: Antiparasitic activity against Trypanosoma cruzi Tulahuen epimastigotes at 25 ug/mL after 48 hrs; type: functional
[11] = system: Leishmania amazonensis; test: Antiparasitic activity against Leishmania amazonensis IFLA/BR/67/PH8 at 25 ug/mL after 72 hrs; type: functional, organism-based; summary of the method: as §2
[12] = system: Leishmania donovani; test: Antiparasitic activity against Leishmania donovani MHOM/IN/83/HS70 at 10 ug/mL after 72 hrs; type: functional; summary of the method: as §2
[13] = system: Bacillus subtilis; test: Antibacterial activity against Bacillus subtilis ATCC 6633 at 0.0312 mg/mL after 18 hrs; type: functional, organism-based
[14] = system: Leishmania donovani; test: Antiparasitic activity against Leishmania donovani MHOM/IN/83/HS70 at 1 ug/mL after 72 hrs; type: functional; summary of the method: as §2
[15] = system: Trypanosoma cruzi; test: Antiparasitic activity against Trypanosoma cruzi Tulahuen epimastigotes at 0.1 ug/mL after 48 hrs; type: functional; summary of the method: as §1
[16] = system: Staphylococcus aureus; test: Antibacterial activity against Staphylococcus aureus ATCC 25923/6538 at 0.0312 mg/mL after 18 hrs; type: functional, organism-based
[17] = system: Leishmania donovani; test: Antiparasitic activity against Leishmania donovani MHOM/IN/83/HS70 at 0.1 ug/mL after 72 hrs; type: functional; summary of the method: as §2
[18] = system: Shigella flexneri; test: Antibacterial activity against Shigella flexneri […] at 0.0625 mg/mL after 18 hrs; type: functional, organism-based
[19] = system: Leishmania amazonensis; test: Antiparasitic activity against Leishmania amazonensis IFLA/BR/67/PH8 at 1 ug/mL after 72 hrs; type: functional; summary of the method: as §2
[20] = system: Leishmania braziliensis; test: Antiparasitic activity against Leishmania braziliensis MHOM/BR/75/M2903 at 1 ug/mL after 72 hrs; type: functional; summary of the method: as §2
[21] = system: Shigella flexneri; test: Antibacterial activity against Shigella flexneri […] at 0.0312 mg/mL after 18 hrs; type: functional, organism-based
[22] = system: Trypanosoma cruzi; test: Antiparasitic activity against Trypanosoma cruzi Tulahuen epimastigotes at 1 ug/mL after 48 hrs; type: functional; summary of the method: as §1
[23] = system: Leishmania amazonensis; test: Antiparasitic activity against Leishmania amazonensis IFLA/BR/67/PH8 at 0.1 ug/mL after 72 hrs; type: functional; summary of the method: as §2
[24] = system: Leishmania braziliensis; test: Antiparasitic activity against Leishmania braziliensis MHOM/BR/75/M2903 at 0.1 ug/mL after 72 hrs; type: functional; summary of the method: as §2
[25] = system: Staphylococcus aureus; test: Antibacterial activity against Staphylococcus aureus ATCC 25923/6538 at 0.0625 mg/mL after 18 hrs; type: functional, organism-based
[26] = system: Escherichia coli; test: Antibacterial activity against Escherichia coli ATCC 8739 at 0.0312 mg/mL after 18 hrs; type: functional, organism-based

| SMILES | Activity [1] | Activity [2] | Activity [3] | Activity [4] | Activity [5] | Activity [6] | Activity [7] | Activity [8] | Activity [9] | Activity [10] | Activity [11] | Activity [12] | also measured |
| --- | --- | --- | --- | --- | --- | --- | --- | --- | --- | --- | --- | --- | --- |
| CC(=O)OC[C@]12CC[C@H]3[C@@H](C[C@H]4O[C@]45[C@@H](O)C=CC(=O)[C@]35C)[C@@H]1CC[C@@H]2[C@@](C)(O)[C@H]1CC(C)=C(C)C(=O)O1 | 50% | Active | 75% | Active | Active | 0% | Active | Active | 50% | 0% | Active | 75% |  |
| N=C(N)c1ccc(OCCCCCOc2ccc(C(=N)N)cc2)cc1 |  |  | Active |  |  | Active |  |  | Active |  |  | Active |  |
| CC(=O)OC[C@]12CC[C@H]3[C@@H](CC=C4[C@@H](O)C=CC(=O)[C@@]43C)[C@@H]1CC[C@@H]2[C@@](C)(O)[C@H]1CC(C)=C(C)C(=O)O1 | Active | Active | Active | Active | Active | 75% | Active | Active | Active | Active | Active | Active | Activity [13]: inactive; Activity [14]: 75%; Activity [15]: 0%; Activity [16]: inactive; Activity [17]: 0%; Activity [18]: inactive; Activity [19]: 75%; Activity [20]: 50%; Activity [21]: inactive; Activity [22]: 0%; Activity [23]: 0%; Activity [24]: 0%; Activity [25]: inactive; Activity [26]: inactive |
